In PMC6525002 (Cancer Management and Research, 2019):
“And” between values parts separate entries of the source, which are not always exact repeats. Identical values can stand only once.

What was measured:
[1] = tested on: advanced NSCLC with EGFR gene mutations; experiment: Phase Ib clinical antitumor activity; format: in vivo, human
[2] = Phase Ib pharmacokinetics, multi-dosing; format: in vivo, human
Procedure, shortened: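 Oral test compound, flat doses twice daily for 28 days. Plasma sampled before the first daily dose on Days 8, 9, 10, 22 and 29. On Day 15, sampling ran 0.05 h predose and 0.5, 1, 1.5, 2, 4, 6, 8, 10 and 12 h post-dose. Assay by LC-MS with multiple reaction monitoring, LLOQ 1 ng/mL. Parameters were calculated from individual concentration-time profiles.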

[3] = multi-dosing 100 mg twice daily, N=2
[4] = multi-dosing 100 mg twice daily, N=2, mean±SD
[5] = multi-dosing 200 mg twice daily, N=3, mean±SD
[6] = multi-dosing 300 mg twice daily, N=3, mean±SD
[7] = multi-dosing 400 mg twice daily, N=15, mean±SD
[8] = multi-dosing 500 mg twice daily, N=12, mean±SD
[9] = multi-dosing 650 mg twice daily, N=6, mean±SD

simotinib
deaths during the whole study ([1]; 100 mg group): 2 deaths
deaths during the whole study ([1]; 200 mg group): 3 deaths
deaths during the whole study ([1]; 300 mg group): 1 deaths
deaths during the whole study ([1]; 400 mg group): 1 deaths
partial response in patients with brain metastases ([1]; 500 mg, 12 patients): 16.7% and 16%
partial response in patients with brain metastases ([1]; 650 mg, 6 patients): 50%
stable disease as best response ([1]; 41 patients, RECIST 1.1): 46.3%
deaths during the whole study (treatment phase and follow-up period) ([1]; all doses): 7 deaths
survival rate at 1-year ([1]; all doses): 88.2%
median PFS ([1]; all doses, Kaplan–Meier, 95%CI 4.7, 12.1): 9.9 months
median OS ([1]; all doses, Kaplan–Meier, 95%CI 12.3, 22.5): 14.6 months
patients with brain metastases who achieved partial response on these metastases ([1]; of the 18 patients with brain metastases): 5 patients
T1/2, range over doses ([2]; 200–650 mg doses): 8 to 13 h
AUC0-∞ [2, 3]: 956.9 ng·h/mL
CL [2, 3]: 148.5 L/h
T1/2 [2, 3]: 6.2 h
Tmax [2, 3]: 1.0(0–2.0) h
Vd [2, 3]: 1323.3 L
AUC0-last [2, 4]: 920.4 ± 349.2 ng·h/mL
Cavg [2, 4]: 76.7 ± 29.1 ng/mL
Cmax [2, 4]: 130.3 ± 70.3 ng/mL
Cmin [2, 4]: 54.5 ± 32.1 ng/mL
Tmax ([2]; multi-dosing 200 mg twice daily, N=3): 4.0 (2.0–4.0) h
AUC0-last [2, 5]: 3,940.9±2,689.0 ng•hr/mL
AUC0-∞ [2, 5]: 6,571.6±3,241.2 ng•hr/mL
CL [2, 5]: 66.1 ± 45.1 L/h
Cavg [2, 5]: 328.4 ± 224.1 ng/mL
Cmax [2, 5]: 447.0 ± 258.8 ng/mL
Cmin [2, 5]: 207.0 ± 152.7 ng/mL
T1/2 [2, 5]: 9.6 ± 4.2 h
Vd [2, 5]: 1,050.0±1,020.6 L
Tmax ([2]; multi-dosing 300 mg twice daily, N=3): 1.5 (1.0–2.0) h
AUC0-last [2, 6]: 6,013.9±3,058.1 ng•hr/mL
AUC0-∞ [2, 6]: 9,728.6±1,648.2 ng•hr/mL
CL [2, 6]: 57.3 ± 29.1 L/h
Cavg [2, 6]: 501.2 ± 254.8 ng/mL
Cmax [2, 6]: 1,519.0±1,132.8 ng/mL
Cmin [2, 6]: 288.0 ± 117.4 ng/mL
T1/2 [2, 6]: 10.4 ± 7.8 h
Vd [2, 6]: 1,019.6±1,077.5 L
Tmax ([2]; multi-dosing 400 mg twice daily, N=15): 2.0 (0–8.0) h
AUC0-last [2, 7]: 5,245.7±2,194.4 ng•hr/mL
AUC0-∞ [2, 7]: 10,577.7±5,867.6 ng•hr/mL
CL [2, 7]: 99.5 ± 70.4 L/h
Cavg [2, 7]: 437.1 ± 182.9 ng/mL
Cmax [2, 7]: 767.9 ± 338.1 ng/mL
Cmin [2, 7]: 251.6 ± 127.0 ng/mL
T1/2 [2, 7]: 13.0 ± 11.8 h
Vd [2, 7]: 2,000.6±3,169.6 L
Tmax ([2]; multi-dosing 500 mg twice daily, N=12): 1.8 (1.0–6.0) h
AUC0-last [2, 8]: 7,819.8±1,942.3 ng•hr/mL
AUC0-∞ [2, 8]: 12,780.6±3,894.7 ng•hr/mL
CL [2, 8]: 67.7 ± 17.2 L/h
Cavg [2, 8]: 651.6 ± 161.9 ng/mL
Cmax [2, 8]: 1,396.0±534.8 ng/mL
Cmin [2, 8]: 378.3 ± 132.0 ng/mL
T1/2 [2, 8]: 8.4 ± 2.8 h
Vd [2, 8]: 811.3 ± 326.9 L
Tmax ([2]; multi-dosing 650 mg twice daily, N=6): 2.0 (1.5–8) h
AUC0-last [2, 9]: 4,615.7±1,599.7 ng•hr/mL
AUC0-∞ [2, 9]: 8,193.3±3,211.2 ng•hr/mL
CL [2, 9]: 156.3 ± 55.6 L/h
Cavg [2, 9]: 384.6 ± 133.3 ng/mL
Cmax [2, 9]: 650.8 ± 234.7 ng/mL
Cmin [2, 9]: 214.3 ± 84.8 ng/mL
T1/2 [2, 9]: 9.2 ± 1.9 h
Vd [2, 9]: 2,021.8±635.7 L
time to maximum concentration, range over doses ([2]; multiple dosing, 300, 400, 500, and 650 mg doses): 1.5 to 2.0 h
